Data published in publication PMC6440678 (Clinical and Translational Science, 2018).

Legend:
[1] = Plasma pharmacokinetics of PF‐04447943, phase Ib study; assay type: in vivo, human; conditions: for AUC0−12 (dn) / Cmax (dn): dose normalized to 1 mg; for AUC0−12 (dn) / Cmax (dn) / Cmax: geometric mean (geometric %CV); for Tmax / Cmax / AUC(0-t): human, plasma; for Tmax / Cmax: oral; for AUC(0-t): po
Townes SCD mice = conditions: PF‐04447943 alone, pretreatment; cited from earlier work
plasma cGMP = assay: Plasma cGMP levels in SCD patients; assay type: in vivo, human; conditions: PF‐04447943 treatment, current study (data not shown)
[2] = system: neutrophil‐platelet and monocyte‐platelet aggregates; assay: Leukocyte‐platelet aggregates by flow cytometry in SCD patients; assay type: in vivo, human; conditions: day 29, 25 mg twice daily
How it was run: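 Citrated whole blood was taken before dosing on days 1, 2, 7, 14, 21 and 29 and at baseline. Within 30 min it was mixed with FacsLysing solution and refrigerated, then spun 5 min at 500 g. Cells were resuspended in HEPES/NaCl/0.5% BSA, pH 7.4, and stained with PC5-anti-CD14 plus PE-CD42a or isotype. Flow cytometry reported aggregates as % cells and size as CD42a MFI. Day-29 percent change was estimated by repeated-measures model, with Holm-Bonferroni-adjusted P.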

[3] = system: patients with stable sickle cell disease; assay: Safety and tolerability, phase Ib study; assay type: in vivo, human
[4] = system: cGMP in cerebral spinal fluid; conditions: systemic administration; cited from earlier work
HbF and Hb levels = assay: Hematology; assay type: in vivo, human; conditions: day 29, 5‐mg or 25‐mg twice‐daily groups
How it was run: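 Stable SCD patients randomized 3:1 active:placebo to oral test compound 5 mg or 25 mg or placebo, twice daily ~12 h apart with water for 29 (+1) days. HbF (%) was measured centrally at baseline and before dosing on day 29. Baseline HbF was classed low (<10%) or high (≥10%), split at the sample median.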

[5] = system: cGMP in mouse brain tissue; conditions: systemic administration; cited from earlier work
[6] = system: hospitalized patients with SCD and VOC; conditions: randomized, placebo‐controlled; cited from earlier work
Berkeley SCD mouse model = conditions: administered after a challenge; cited from earlier work
[7] = 5 mg twice daily, % of patients

Structure (SMILES): C[C@@H]1CN(Cc2ncccn2)C[C@H]1c1nc2c(cnn2C2CCOCC2)c(=O)[nH]1 [PF‐04447943, 6‐[(3S,4S)‐4‐methyl‐1‐(pyrimidin‐2‐ylmethyl)pyrrolidin‐3‐yl]‐1‐(tetrahydro‐2H‐pyran‐4‐yl)‐1,5‐dihydro‐4H‐pyrazolo[3,4‐d]pyrimidin‐4‐one]
- dose proportionality of plasma exposure (AUC0‐12, Cmax) ([1]; 5 and 25 mg, day 1): dose proportional
- AUC0−12 (dn) ([1]; day 1, 5 mg): 48 (35) ng·h/mL/mg
- Cmax (dn) ([1]; day 1, 5 mg): 9.2 (39) ng/mL/mg
- AUC0−12 (dn) ([1]; day 1, 25 mg): 47 (29) ng·h/mL/mg
- Cmax (dn) ([1]; day 1, 25 mg): 9.9 (31) ng/mL/mg
- Tmax ([1]; 5 mg): 1.9 h
- Cmax ([1]; 5 mg, day 1, 5 mg): 45.8 ng/mL
- Tmax ([1]; 25 mg): 1 h
- Cmax ([1]; 25 mg, day 1, 25 mg): 248 ng/mL
- AUC(0-t) ([1]; 5 mg): 242 ng·h/mL
- AUC(0-t) ([1]; 25 mg): 1170 ng·h/mL
- number of neutrophil‐platelet aggregates (Townes SCD mice): decrease in neutrophil‐platelet aggregates
- change in plasma cGMP levels (plasma cGMP): no significant changes
- reduction from baseline in size of neutrophil‐platelet aggregates ([2]; adjusted P = 0.018): 34%
- reduction from baseline in number of circulating monocyte‐platelet aggregates ([2]; adjusted P = 0.025): 52%
- reduction from baseline in number of neutrophil‐platelet aggregates ([2]; adjusted P = 0.095): 46%
- reduction from baseline in size of circulating monocyte‐platelet aggregates ([2]; adjusted P = 0.140): 36%
- patients who experienced sickle cell pain crisis ([3]; 5 mg twice daily): 14%
- treatment‐related AE: dizziness [3, 7]: 0%
- treatment‐related AE: fatigue [3, 7]: 0%
- treatment‐related AE: headache ([3]; 5 mg twice daily, up to 29 days, % of patients): 0%
- patients who experienced sickle cell pain crisis ([3]; 25 mg twice daily): 13%
- treatment‐related AE: dizziness ([3]; 25 mg twice daily, % of patients): 13%
- deaths during the study ([3]; 5 and 25 mg twice daily): No deaths occurred
- tolerability ([3]; 5 and 25 mg twice daily, 29‐day treatment period): well tolerated
- cGMP in cerebral spinal fluid in the rat [4]: dose‐dependent increases
- change in HbF level (HbF and Hb levels): No significant changes
- cGMP in mouse brain tissue [5]: accumulation of cGMP in mouse brain tissue

Structure (SMILES): C[C@@H]1O[C@@H](O[C@@H]2[C@@H](NC(=O)c3cc(=O)[nH]c(=O)[nH]3)C[C@@H](C(=O)NCCNC(=O)COCCOCC(=O)Nc3cc(S(=O)(=O)O)cc4cc(S(=O)(=O)O)cc(S(=O)(=O)O)c34)C[C@H]2O[C@@H]2O[C@H](CO)[C@H](O)[C@H](O[C@@H](CC3CCCCC3)C(=O)O)[C@H]2OC(=O)c2ccccc2)[C@@H](O)[C@H](O)[C@@H]1O [rivipansel]
- time to VOC resolution, length of stay, parenteral opioid requirement [6]: trends toward improved
- leukocyte adhesion (Berkeley SCD mouse model): reduced leukocyte adhesion
